Results from ChEMBL document CHEMBL1140069, “In vitro antifungal activity of polyfunctionalized 2-(hetero)arylquinolines prepared through imino Diels-Alder reactions” (2008).
Converted amounts (≈) assume the structure as drawn.

Experiments:
Type in all cases: functional
Candida albicans [1] = assay: Antimicrobial activity against Candida albicans C130 isolate at 100 ug/ml after 24 hrs
How it was run: (§1)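 Growth-inhibition microplate test. Strains are grown on Sabouraud-chloramphenicol agar for 48 h at 30 °C, and inoculum is added to RPMI-1640 containing compound at a final 100–6.25, with DMSO ≤2%. Each strain has a growth control (same DMSO, no compound) and a sterility control.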

Candida tropicalis [2] = assay: Antimicrobial activity against Candida tropicalis C131 isolate at 100 ug/ml after 24 hrs
How it was run: (§2)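 Percent growth inhibition in 96-well microplates. Compound stocks in DMSO (≤2%) were diluted in RPMI-1640 to final 100–6.25 µg/mL, and 100 µL inoculum was added (final 200 µL). Controls were a growth well (inoculum with matching DMSO, no compound) and a sterility well (no inoculum). Inhibition was calculated against growth and sterility wells.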

Candida albicans [3] = assay: Antimicrobial activity against Candida albicans C126 isolate at 12.5 ug/ml after 24 hrs; how it was run: as §1
Cryptococcus neoformans [4] = assay: Antimicrobial activity against Cryptococcus neoformans IM 031631 isolate at 50 ug/ml after 48 hrs; how it was run: as §2
Cryptococcus neoformans [5] = assay: Antimicrobial activity against Cryptococcus neoformans IM 00319 isolate at 12.5 ug/ml after 48 hrs; how it was run: as §2
Cryptococcus neoformans [6] = assay: Antimicrobial activity against Cryptococcus neoformans IM 983040 isolate at 6.25 ug/ml after 48 hrs
How it was run: (§3)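 Clinical Cryptococcus isolates kept on Sabouraud-dextrose agar slopes; inoculum 1–5 × 10³ CFU/mL. Quinoline DMSO stocks were diluted in RPMI-1640 to final 100–6.25 µg/mL, with DMSO ≤2%. An equal volume of inoculum was added (200 µL per well). Run in triplicate.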

Candida tropicalis [7] = assay: Antimicrobial activity against Candida tropicalis C131 isolate at 25 ug/ml after 24 hrs; how it was run: as §2
Nakaseomyces glabratus [8] = assay: Antimicrobial activity against Candida glabrata C115 isolate at 12.5 ug/ml after 24 hrs; how it was run: as §1
Cryptococcus neoformans [9] = assay: Antimicrobial activity against Cryptococcus neoformans IM 961951 isolate at 12.5 ug/ml after 48 hrs; how it was run: as §2
Cryptococcus neoformans [10] = assay: Antimicrobial activity against Cryptococcus neoformans IM 042074 isolate at 6.25 ug/ml after 48 hrs; how it was run: as §2
Candida albicans [11] = assay: Antimicrobial activity against Candida albicans C128 isolate at 50 ug/ml after 24 hrs; how it was run: as §1
Candida tropicalis [12] = assay: Antimicrobial activity against Candida tropicalis C131 isolate at 6.25 ug/ml after 24 hrs; how it was run: as §2
Candida albicans [13] = assay: Antimicrobial activity against Candida albicans C129 isolate at 100 ug/ml after 24 hrs; how it was run: as §1
Cryptococcus neoformans [14] = assay: Antimicrobial activity against Cryptococcus neoformans IM 042074 isolate at 12.5 ug/ml after 48 hrs; how it was run: as §2
Cryptococcus neoformans [15] = assay: Antimicrobial activity against Cryptococcus neoformans IM 961951 isolate at 6.25 ug/ml after 48 hrs; how it was run: as §3
Cryptococcus neoformans [16] = assay: Antimicrobial activity against Cryptococcus neoformans IM 961951 isolate at 50 ug/ml after 48 hrs; how it was run: as §3
Cryptococcus neoformans [17] = assay: Antimicrobial activity against Cryptococcus neoformans IM 972751 isolate at 50 ug/ml after 48 hrs; how it was run: as §3
Candida albicans [18] = assay: Antimicrobial activity against Candida albicans C130 isolate at 50 ug/ml after 24 hrs; how it was run: as §1
Candida albicans [19] = assay: Antimicrobial activity against Candida albicans C128 isolate at 100 ug/ml after 24 hrs; how it was run: as §1
Cryptococcus neoformans [20] = assay: Antimicrobial activity against Cryptococcus neoformans IM 972751 isolate at 6.25 ug/ml after 48 hrs; how it was run: as §3
Candida parapsilosis = assay: Antimicrobial activity against Candida parapsilosis C124 isolate at 12.5 ug/ml after 24 hrs; details: Lodderomyces parapsilosis; how it was run: as §2
Cryptococcus neoformans [21] = assay: Antimicrobial activity against Cryptococcus neoformans ATCC 32264 at 25 ug/ml after 48 hrs; details: ATCC 32264, 48 h; how it was run: as §2
Candida albicans [22] = assay: Antimicrobial activity against Candida albicans C127 isolate at 100 ug/ml after 24 hrs; details: C127, 24 h; how it was run: as §1
Cryptococcus neoformans [23] = assay: Antimicrobial activity against Cryptococcus neoformans ATCC 32264 at 12.5 ug/ml after 48 hrs; details: ATCC 32264, 48 h; how it was run: as §2
Cryptococcus neoformans [24] = assay: Antimicrobial activity against Cryptococcus neoformans IM 052470 isolate at 100 ug/ml after 48 hrs; how it was run: as §2
Cryptococcus neoformans [25] = assay: Antimicrobial activity against Cryptococcus neoformans IM 983036 isolate at 50 ug/ml after 48 hrs; how it was run: as §3
Cryptococcus neoformans [26] = assay: Antimicrobial activity against Cryptococcus neoformans IM 042074 isolate at 25 ug/ml after 48 hrs; how it was run: as §2
Cryptococcus neoformans [27] = assay: Antimicrobial activity against Cryptococcus neoformans IM 031631 isolate at 25 ug/ml after 48 hrs; how it was run: as §2
Cryptococcus neoformans [28] = assay: Antimicrobial activity against Cryptococcus neoformans IM 052470 isolate at 25 ug/ml after 48 hrs; how it was run: as §2
Cryptococcus neoformans [29] = assay: Antimicrobial activity against Cryptococcus neoformans IM 983036 isolate at 6.25 ug/ml after 48 hrs; how it was run: as §3
Cryptococcus neoformans [30] = assay: Antimicrobial activity against Cryptococcus neoformans IM 983036 isolate at 100 ug/ml after 48 hrs; how it was run: as §3
Nakaseomyces glabratus [31] = assay: Antimicrobial activity against Candida glabrata C115 isolate at 50 ug/ml after 24 hrs; how it was run: as §2
Aspergillus niger = assay: Antifungal activity against Aspergillus niger ATCC 9029 after 48 hrs by broth microdilution technique; details: ATCC 9029, 48 h
How it was run: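 CLSI broth microdilution: M-27 A2 for yeasts and M-38 A for filamentous fungi. Medium is RPMI-1640 buffered to pH 7.0 with MOPS. Compound is diluted twofold from 250 to 0.98, final DMSO ≤2%. Inoculum is 1–5 × 10³ CFU/mL. Plates are incubated at 35 °C in a moist, dark chamber and read visually at 48 h. MIC100 is the lowest concentration giving total growth inhibition versus drug-free control.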

Cryptococcus neoformans [32] = assay: Antimicrobial activity against Cryptococcus neoformans IM 031706 isolate at 6.25 ug/ml after 48 hrs; how it was run: as §2
Cryptococcus neoformans [33] = assay: Antimicrobial activity against Cryptococcus neoformans IM 052470 isolate at 50 ug/ml after 48 hrs; how it was run: as §2
Cryptococcus neoformans [34] = assay: Antimicrobial activity against Cryptococcus neoformans IM 972751 isolate at 25 ug/ml after 48 hrs; how it was run: as §3
Cryptococcus neoformans [35] = assay: Antimicrobial activity against Cryptococcus neoformans IM 972751 isolate at 100 ug/ml after 48 hrs; how it was run: as §3
Candida albicans [36] = assay: Antimicrobial activity against Candida albicans ATCC 10231 at 25 ug/ml after 24 hrs; details: ATCC 10231, 24 h; how it was run: as §1
Candida albicans [37] = assay: Antimicrobial activity against Candida albicans C128 isolate at 6.25 ug/ml after 24 hrs; how it was run: as §1
Pichia kudriavzevii [38] = assay: Antimicrobial activity against Candida krusei C117 isolate at 6.25 ug/ml after 24 hrs; how it was run: as §2
Pichia kudriavzevii [39] = assay: Antimicrobial activity against Candida krusei C117 isolate at 25 ug/ml after 24 hrs; how it was run: as §2
Candida albicans [40] = assay: Antimicrobial activity against Candida albicans C126 isolate at 25 ug/ml after 24 hrs; how it was run: as §1
Cryptococcus neoformans [41] = assay: Antimicrobial activity against Cryptococcus neoformans IM 031631 isolate at 12.5 ug/ml after 48 hrs; how it was run: as §2
Candida albicans [42] = assay: Antimicrobial activity against Candida albicans C128 isolate at 25 ug/ml after 24 hrs; how it was run: as §1

**Q.** Which results are given for `Cc1cc(-c2ccncc2)nc2ccccc12`?
**A.** inhibition at 100 µg/mL (Candida albicans [1]): 84%; inhibition at 100 µg/mL (Candida tropicalis [2]): 100%; inhibition at 12.5 µg/mL (Candida albicans [3]): 0%; inhibition at 50 µg/mL (Cryptococcus neoformans [4]): 75%; inhibition at 12.5 µg/mL (Cryptococcus neoformans [5]): 32%; inhibition at 6.25 µg/mL (Cryptococcus neoformans [6]): 0%; inhibition at 25 µg/mL (Candida tropicalis [7]): 60%; inhibition at 12.5 µg/mL (Nakaseomyces glabratus [8]): 1%; inhibition at 12.5 µg/mL (Cryptococcus neoformans [9]): 34%; inhibition at 6.25 µg/mL (Cryptococcus neoformans [10]): 68%; inhibition at 50 µg/mL (Candida albicans [11]): 15%; inhibition at 6.25 µg/mL (Candida tropicalis [12]): 22%; inhibition at 100 µg/mL (Candida albicans [13]): 85%; inhibition at 12.5 µg/mL (Cryptococcus neoformans [14]): 76%; inhibition at 6.25 µg/mL (Cryptococcus neoformans [15]): 4%; inhibition at 50 µg/mL (Cryptococcus neoformans [16]): 89%; inhibition at 50 µg/mL (Cryptococcus neoformans [17]): 20%; inhibition at 50 µg/mL (Candida albicans [18]): 84%; inhibition at 100 µg/mL (Candida albicans [19]): 88%; inhibition at 6.25 µg/mL (Cryptococcus neoformans [20]): 0%; inhibition at 12.5 µg/mL (Candida parapsilosis): 0%; inhibition at 25 µg/mL (Cryptococcus neoformans [21]): 100%; inhibition at 100 µg/mL (Candida albicans [22]): 80%; inhibition at 12.5 µg/mL (Cryptococcus neoformans [23]): 90.5%; inhibition at 100 µg/mL (Cryptococcus neoformans [24]): 99%; inhibition at 50 µg/mL (Cryptococcus neoformans [25]): 69%; inhibition at 25 µg/mL (Cryptococcus neoformans [26]): 87%; inhibition at 25 µg/mL (Cryptococcus neoformans [27]): 57%; inhibition at 25 µg/mL (Cryptococcus neoformans [28]): 53%; inhibition at 6.25 µg/mL (Cryptococcus neoformans [29]): 0%; inhibition at 100 µg/mL (Cryptococcus neoformans [30]): 79%; inhibition at 50 µg/mL (Nakaseomyces glabratus [31]): 4%; MIC (Aspergillus niger): 200 µg/mL (≈ 908 µM); inhibition at 6.25 µg/mL (Cryptococcus neoformans [32]): 21%; inhibition at 50 µg/mL (Cryptococcus neoformans [33]): 75%; inhibition at 25 µg/mL (Cryptococcus neoformans [34]): 9%; inhibition at 100 µg/mL (Cryptococcus neoformans [35]): 98%; inhibition at 25 µg/mL (Candida albicans [36]): 63%; inhibition at 6.25 µg/mL (Candida albicans [37]): 0%; inhibition at 6.25 µg/mL (Pichia kudriavzevii [38]): 0%; inhibition at 25 µg/mL (Pichia kudriavzevii [39]): 0%; inhibition at 25 µg/mL (Candida albicans [40]): 0%; inhibition at 12.5 µg/mL (Cryptococcus neoformans [41]): 36%; inhibition at 25 µg/mL (Candida albicans [42]): 0%
